Source: ChEMBL document CHEMBL3244181, “Synthesis and biological activity of cocaine analogues. 2. 6H-[2]Benzopyrano[4,3-c]pyridin-6-ones” (J Med Chem, 1979)

Legend:
[1] = Inhibition of [3H]norepinephrine reuptake at norepinephrine transporter in CD Charles River albino rat brain synaptosomes after 5 mins by scintillation counting analysis; format: subcellular
Procedure, shortened: (§1)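 Synaptosomes were taken from the 0.8/1.2 M sucrose gradient interface and resuspended in Krebs Ringer phosphate with pargyline (1.6 mg/100 mL) and glucose (237 mg/100 mL). They were incubated with unlabelled norepinephrine and [3H]norepinephrine for 5 min at 30 °C, quenched with cold buffer, and pelleted at 10000g. Pellet counts, minus post-incubation tracer blanks, gave % inhibition as (control − sample)/control cpm.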

Rattus norvegicus [2] = organism: Rattus norvegicus; test: Inhibition of [3H]norepinephrine reuptake at norepinephrine transporter in CD Charles River albino rat brain synaptosomes at 10^-5 M after 5 mins by scintillation counting analysis; format: subcellular; procedure, shortened: as §1
Rattus norvegicus [3] = organism: Rattus norvegicus; test: Inhibition of [3H]norepinephrine reuptake at norepinephrine transporter in rat brain at 10^-5 M by scintillation counting analysis; format: tissue-based
[4] = target: Sodium-dependent dopamine transporter (Homo sapiens) (UniProt Q01959); test: Inhibition of dopamine reuptake at DAT (unknown origin) at 10^-5 M
[5] = target: Sodium-dependent serotonin transporter (Homo sapiens) (UniProt P31645); test: Inhibition of serotonin reuptake at SERT (unknown origin) at 10^-5 M
Sequence of Sodium-dependent serotonin transporter (Homo sapiens) (P31645 whole entry, looked up): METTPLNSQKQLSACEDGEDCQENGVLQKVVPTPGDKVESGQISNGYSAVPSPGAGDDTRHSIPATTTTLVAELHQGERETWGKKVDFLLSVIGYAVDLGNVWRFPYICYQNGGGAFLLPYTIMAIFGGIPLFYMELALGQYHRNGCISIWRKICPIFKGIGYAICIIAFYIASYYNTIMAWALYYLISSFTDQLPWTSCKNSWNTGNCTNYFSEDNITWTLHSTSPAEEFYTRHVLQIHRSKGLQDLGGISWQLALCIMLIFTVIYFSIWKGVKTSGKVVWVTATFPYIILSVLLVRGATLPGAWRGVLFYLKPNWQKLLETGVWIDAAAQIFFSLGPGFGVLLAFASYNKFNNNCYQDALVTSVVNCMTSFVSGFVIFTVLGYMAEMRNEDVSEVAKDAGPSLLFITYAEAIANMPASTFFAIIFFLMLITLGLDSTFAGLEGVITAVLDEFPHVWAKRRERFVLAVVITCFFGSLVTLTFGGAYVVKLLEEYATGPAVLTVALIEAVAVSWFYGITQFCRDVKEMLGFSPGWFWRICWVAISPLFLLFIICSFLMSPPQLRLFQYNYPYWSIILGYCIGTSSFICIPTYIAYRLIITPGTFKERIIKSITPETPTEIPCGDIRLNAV

Sequence of Sodium-dependent dopamine transporter (Homo sapiens) (Q01959 whole entry): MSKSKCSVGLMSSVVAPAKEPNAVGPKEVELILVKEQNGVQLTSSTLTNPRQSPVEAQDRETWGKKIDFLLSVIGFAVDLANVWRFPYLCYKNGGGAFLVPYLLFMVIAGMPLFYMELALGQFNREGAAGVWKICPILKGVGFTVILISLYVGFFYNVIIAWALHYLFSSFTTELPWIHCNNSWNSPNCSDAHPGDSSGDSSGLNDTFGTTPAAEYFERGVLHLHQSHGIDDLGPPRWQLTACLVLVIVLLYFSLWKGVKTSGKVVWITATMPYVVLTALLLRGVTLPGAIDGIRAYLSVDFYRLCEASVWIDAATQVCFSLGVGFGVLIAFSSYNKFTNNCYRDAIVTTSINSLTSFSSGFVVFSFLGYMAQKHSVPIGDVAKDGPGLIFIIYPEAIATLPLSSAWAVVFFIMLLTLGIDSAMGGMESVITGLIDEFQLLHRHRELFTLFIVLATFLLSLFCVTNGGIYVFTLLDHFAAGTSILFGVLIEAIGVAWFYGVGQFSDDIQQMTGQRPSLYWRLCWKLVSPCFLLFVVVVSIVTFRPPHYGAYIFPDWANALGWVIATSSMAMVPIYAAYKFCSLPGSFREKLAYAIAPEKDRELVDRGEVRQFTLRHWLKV

SMILES | IC50 [1] [µM] | inhibition (Rattus norvegicus [2]) [%] | inhibition (Rattus norvegicus [3]) [%] | inhibition [4] [%] | inhibition [5] [%]
CN1[C@@H]2CC[C@H]1C[C@H](OC(=O)c1ccccc1)C2 | 5.6 | – | – | – | –
CN1CC[C@H]2OC(=O)c3ccccc3[C@H]2C1 (relative stereo) | 650 | 0 | – | – | –
CN1CC[C@H]2OC(=O)c3ccccc3[C@@H]2C1 (relative stereo) | 320 | 36 | 11 | 3 | 0
CN1CCc2oc(=O)c3ccccc3c2C1 | 320 | – | – | – | –
COC(=O)[C@H]1[C@@H](OC(=O)c2ccccc2)C[C@@H]2CC[C@H]1N2C [COCAINE] | 0.575 | – | – | – | –
